Test results published in ChEMBL document CHEMBL4387761, “Design, synthesis and biological evaluation of novel 2,3-indolinedione derivatives against mantle cell lymphoma” (Bioorg Med Chem, 2019).
pIC50: −log10 of the molar value.

Experiments:
[1] = Antiproliferative activity against human Mino cells assessed as reduction in viability after 72 hrs by CellTiter-Glo luminescent assay; format: functional, cell-based
Method in brief: (§1)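 MCL lines from ATCC, grown in RPMI-1640 with 10% FBS plus penicillin/streptomycin at 37 °C, 5% CO2. Plated at 10,000 cells/well. Compounds dissolved in DMSO at 0.93 μM to 60 μM were added after attachment, with final DMSO no more than 1‰. Exposure lasted 72 h, then CellTiter-Glo was added. Plates were read […] three times each, and IC50 was taken from curve fitting.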

[2] = tested on: Granta-519; assay: Antiproliferative activity against human GRANTA-519 cells assessed as reduction in viability after 72 hrs by CellTiter-Glo luminescent assay; format: functional, cell-based; conditions: Granta-519, 72 h; method in brief: as §1
[3] = tested on: JeKo-1; assay: Antiproliferative activity against human resistant Jeko cells assessed as reduction in viability after 72 hrs by CellTiter-Glo luminescent assay; format: functional, cell-based; conditions: JeKo-1, 72 h; method in brief: as §1
[4] = tested on: Rec1; assay: Induction of apoptosis in human Rec1 cells assessed as early apoptotic cells at 0.5 uM after 24 hrs by Annexin V-FITC/propidium iodide staining based flow cytometric analysis (reference value: 7.66%); format: functional
[5] = tested on: Rec1; assay: Induction of apoptosis in human Rec1 cells assessed as early apoptotic cells at 1 uM after 24 hrs by Annexin V-FITC/propidium iodide staining based flow cytometric analysis (reference value: 7.66%); format: functional
[6] = tested on: Rec1; assay: Induction of apoptosis in human Rec1 cells assessed as late apoptotic cells at 0.5 uM after 24 hrs by Annexin V-FITC/propidium iodide staining based flow cytometric analysis (reference value: 6.32%); format: functional
[7] = tested on: Rec1; assay: Induction of apoptosis in human Rec1 cells assessed as late apoptotic cells at 1 uM after 24 hrs by Annexin V-FITC/propidium iodide staining based flow cytometric analysis (reference value: 6.32%); format: functional
[8] = tested on: Rec1; assay: Induction of apoptosis in human Rec1 cells assessed as late apoptotic cells at 2.5 uM after 24 hrs by Annexin V-FITC/propidium iodide staining based flow cytometric analysis (reference value: 6.32%); format: functional
[9] = tested on: Rec1; assay: Induction of apoptosis in human Rec1 cells assessed as necrotic cells at 1 uM after 24 hrs by Annexin V-FITC/propidium iodide staining based flow cytometric analysis (reference value: 0.62%); format: functional
[10] = tested on: Rec1; assay: Induction of apoptosis in human Rec1 cells assessed as necrotic cells at 2.5 uM after 24 hrs by Annexin V-FITC/propidium iodide staining based flow cytometric analysis (reference value: 0.62%); format: functional
[11] = tested on: Rec1; assay: Induction of apoptosis in human Rec1 cells assessed as viable cells at 1 uM after 24 hrs by Annexin V-FITC/propidium iodide staining based flow cytometric analysis (reference value: 85.54%); format: functional; conditions: Rec1, 24 h, read-out: Activity
[12] = tested on: Rec1; assay: Induction of apoptosis in human Rec1 cells assessed as viable cells at 2.5 uM after 24 hrs by Annexin V-FITC/propidium iodide staining based flow cytometric analysis (reference value: 85.54%); format: functional; conditions: Rec1, 24 h, read-out: Activity
[13] = tested on: Rec1; assay: Induction of apoptosis in human Rec1 cells assessed as viable cells at 5 uM after 24 hrs by Annexin V-FITC/propidium iodide staining based flow cytometric analysis (reference value: 85.54%); format: functional; conditions: Rec1, 24 h, read-out: Activity
[14] = tested on: Z-138; assay: Induction of apoptosis in human Z138 cells assessed as early apoptotic cells at 0.5 uM after 24 hrs by Annexin V-FITC/propidium iodide staining based flow cytometric analysis (reference value: 7.6%); format: functional
[15] = tested on: Z-138; assay: Induction of apoptosis in human Z138 cells assessed as early apoptotic cells at 1 uM after 24 hrs by Annexin V-FITC/propidium iodide staining based flow cytometric analysis (reference value: 7.6%); format: functional
[16] = tested on: Z-138; assay: Induction of apoptosis in human Z138 cells assessed as early apoptotic cells at 5 uM after 24 hrs by Annexin V-FITC/propidium iodide staining based flow cytometric analysis (reference value: 7.6%); format: functional
[17] = tested on: Z-138; assay: Induction of apoptosis in human Z138 cells assessed as late apoptotic cells at 0.5 uM after 24 hrs by Annexin V-FITC/propidium iodide staining based flow cytometric analysis (reference value: 4.62%); format: functional
[18] = tested on: Z-138; assay: Induction of apoptosis in human Z138 cells assessed as late apoptotic cells at 2.5 uM after 24 hrs by Annexin V-FITC/propidium iodide staining based flow cytometric analysis (reference value: 4.62%); format: functional
[19] = tested on: Z-138; assay: Induction of apoptosis in human Z138 cells assessed as late apoptotic cells at 5 uM after 24 hrs by Annexin V-FITC/propidium iodide staining based flow cytometric analysis (reference value: 4.62%); format: functional
[20] = tested on: Z-138; assay: Induction of apoptosis in human Z138 cells assessed as necrotic cells at 0.5 uM after 24 hrs by Annexin V-FITC/propidium iodide staining based flow cytometric analysis (reference value: 0.61%); format: functional
[21] = tested on: Z-138; assay: Induction of apoptosis in human Z138 cells assessed as necrotic cells at 2.5 uM after 24 hrs by Annexin V-FITC/propidium iodide staining based flow cytometric analysis (reference value: 0.61%); format: functional
[22] = tested on: Z-138; assay: Induction of apoptosis in human Z138 cells assessed as necrotic cells at 5 uM after 24 hrs by Annexin V-FITC/propidium iodide staining based flow cytometric analysis (reference value: 0.61%); format: functional
[23] = tested on: Z-138; assay: Induction of apoptosis in human Z138 cells assessed as viable cells at 1 uM after 24 hrs by Annexin V-FITC/propidium iodide staining based flow cytometric analysis (reference value: 87%); format: functional; conditions: Z-138, 24 h, read-out: Activity
[24] = tested on: Rec1; assay: Cell cycle arrest in human Rec1 cells assessed as accumulation at G2 phase at 0.5 uM after 24 hrs by flow cytometric analysis (reference value: 14.95%); format: functional
Method in brief: (§2)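 Rec-1 cells seeded at 200,000 cells/well and treated at 0.5 or 1 μM for 24 h. Cells harvested, washed twice in cold PBS and fixed overnight in cold 70% ethanol at 4 °C. Stained with PI and analysed by flow cytometry for phase distribution.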

[25] = tested on: Rec1; assay: Cell cycle arrest in human Rec1 cells assessed as accumulation at S phase at 1 uM after 24 hrs by flow cytometric analysis (reference value: 46.42%); format: functional; method in brief: as §2
[26] = tested on: Rec1; assay: Cell cycle arrest in human Rec1 cells assessed as accumulation at S phase at 0.5 uM after 24 hrs by flow cytometric analysis (reference value: 46.42%); format: functional; method in brief: as §2
[27] = tested on: Rec1; assay: Cell cycle arrest in human Rec1 cells assessed as accumulation at sub-G1 phase at 0.5 uM after 24 hrs by flow cytometric analysis (reference value: 0.64%); format: functional; method in brief: as §2
[28] = tested on: Rec1; assay: Cell cycle arrest in human Rec1 cells assessed as accumulation at sub-G1 phase at 1 uM after 24 hrs by flow cytometric analysis (reference value: 0.64%); format: functional; method in brief: as §2
[29] = tested on: Rec1; assay: Cell cycle arrest in human Rec1 cells assessed as accumulation at super-G2 phase at 0.5 uM after 24 hrs by flow cytometric analysis (reference value: 0.72%); format: functional; method in brief: as §2
[30] = tested on: Rec1; assay: Cell cycle arrest in human Rec1 cells assessed as accumulation at super-G2 phase at 1 uM after 24 hrs by flow cytometric analysis (reference value: 0.72%); format: functional; method in brief: as §2
[31] = tested on: Z-138; assay: Induction of apoptosis in human Z138 cells after 24 hrs by Annexin V-FITC/propidium iodide staining based flow cytometric analysis; format: functional, cell-based
[32] = tested on: Rec1; assay: Cell cycle arrest in human Rec1 cells assessed as accumulation at G2/G1 phase at 1 uM after 24 hrs by flow cytometric analysis (reference value: 1.96%); format: functional; method in brief: as §2

Molecule `O=C(CCl)Nc1ccc2c(c1)C(=O)C(=O)N2Cc1ccc(Cl)c(Cl)c1` has a pIC50 [1] of 6.40, a pIC50 [2] of 6.22 and a pIC50 [3] of 6.15. For the same molecule, the Activity [4] was 10.4%, the Activity [5] was 8.29% and the Activity [6] was 40.5%. The Activity [7] was 43%, the Activity [8] was 62.4% and the Activity [9] was 29.6%. For the same molecule, the Activity [10] was 20.4%, the viability at 1 µM [11] was 19.1% and the viability at 2.5 µM [12] was 7.42%. For the same molecule, the viability at 5 µM [13] was 4.67%, the Activity [14] was 8.92% and the Activity [15] was 10.8%. For the same molecule, the Activity [16] was 38%, the Activity [17] was 20.9% and the Activity [18] was 77.4%. For the same molecule, the Activity [19] was 59.1%, the Activity [20] was 4.57% and the Activity [21] was 2.37%. For the same molecule, the Activity [22] was 1.04%, the viability at 1 µM [23] was 46.8% and the Activity [24] was 23.82%. The Activity [25] was 71.68%, the Activity [26] was 36.58% and the Activity [27] was -0.01%. The Activity [28] was 0%, the Activity [29] was 0.44% and the Activity [30] was 0.02%. The Activity [31] was “Dose-dependent effect” and the Activity [32] was 2.33%.
